Experimental findings from ChEMBL document CHEMBL2146357, “Cellular zwitterionic metabolite analogs simultaneously enhance reaction rate, thermostability, salt tolerance, and substrate specificity of α-glucosidase” (Bioorg Med Chem, 2011) are described below.

SMILES strings stand for the structures. The source made the active and inactive calls. No cut-off for these calls is given here.

In assay [1] the test system is Geobacillus stearothermophilus. Kind of assay: Activity of Bacillus stearothermophilus alpha-glucosidase assessed as production of p-nitrophenol using p-nitrophenyl-alpha-D-glucopyranoside as substrate at 50 mM after 3 mins by spectrophotometer. The gist of the method: (§1)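 B. stearothermophilus α-glucosidase at 2.5 × 10^-5 mg/mL in 0.1 M phosphate buffer pH 7.0 with 2.0 mM p-nitrophenyl-α-D-glucopyranoside and 0–1000 mM solute, 37 °C. Release of p-nitrophenol followed at 405 nm. Initial slopes converted to velocities (ε 10900 cm^-1 M^-1), averaged over five runs. Activity = initial velocity with solute divided by initial velocity without solute.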

Assay [2] has as its system Saccharomyces cerevisiae. Kind of assay: Activity of Saccharomyces cerevisiae alpha-glucosidase assessed as production of p-nitrophenol using p-nitrophenyl-alpha-D-glucopyranoside as substrate at 50 mM after 3 mins by spectrophotometer. The method in brief: (§2)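 Enzymes were α-glucosidase from S. cerevisiae or from yeast at 2.5 × 10^-5 mg/mL, with 2.0 mM substrate and 0 or 50 mM solute in 100 mM phosphate pH 7.0 at 37 °C. p-Nitrophenol formation was read at 405 nm. Initial velocities (average of five) were expressed as the ratio of the value with solute to the value without solute.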

Assay [3] deals with Saccharomyces cerevisiae. Kind of assay: Activity of commercial yeast alpha-glucosidase assessed as production of p-nitrophenol using p-nitrophenyl-alpha-D-glucopyranoside as substrate at 50 mM after 3 mins by spectrophotometer. The gist of the method:
as §2

Assay [4] concerns Geobacillus stearothermophilus. Kind of assay: Activity of Bacillus stearothermophilus alpha-glucosidase activity assessed as production of p-nitrophenol using p-nitrophenyl-alpha-D-glucopyranoside as substrate at 800 mM after 3 mins by spectrophotometer. The method in brief:
as §1

The test system of assay [5] is Geobacillus stearothermophilus. Kind of assay: Activity of Bacillus stearothermophilus alpha-glucosidase activity assessed as production of p-nitrophenol using p-nitrophenyl-alpha-D-glucopyranoside as substrate at 200 mM after 3 mins by spectrophotometer. The gist of the method: as §1
The test system of assay [6] is Geobacillus stearothermophilus. Kind of assay: Increase of Bacillus stearothermophilus alpha-glucosidase activity assessed as fold increase in reaction initial velocity using p-nitrophenyl-alpha-D-galactopyranoside as substrate at 750 mM after 3 mins by spectrophotometer relative to control. The gist of the method: (§3)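 Enzyme: B. stearothermophilus α-glucosidase, 2.5 × 10^-5 mg/mL, with 2.0 mM substrate (p-nitrophenyl α-D-glucoside, β-D-glucoside, α-D-galactoside or α-D-mannoside) and 0, 50 or 750 mM solute in 100 mM phosphate pH 7.0 at 37 °C. Initial velocities came from A405 slopes (five measurements). Results given as v(presence)/v(absence).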

Assay [7] has as its system Geobacillus stearothermophilus. Kind of assay: Increase of Bacillus stearothermophilus alpha-glucosidase activity assessed as fold increase in reaction initial velocity using p-nitrophenyl-beta-D-glucopyranoside as substrate at 750 mM after 3 mins by spectrophotometer relative to control. The gist of the method: as §3
Assay [8] deals with Geobacillus stearothermophilus. Kind of assay: Increase of Bacillus stearothermophilus alpha-glucosidase activity assessed as fold increase in reaction initial velocity using p-nitrophenyl-alpha-D-glucopyranoside as substrate at 750 mM after 3 mins by spectrophotometer relative to control. The method in brief: as §3
Assay [9] has as its system Geobacillus stearothermophilus. Kind of assay: Increase of Bacillus stearothermophilus alpha-glucosidase activity assessed as fold increase in reaction initial velocity using p-nitrophenyl-alpha-D-mannopyranoside as substrate at 50 mM after 3 mins by spectrophotometer relative to control. The gist of the method:
as §3

Assay [10] has as its system Geobacillus stearothermophilus. Kind of assay: Increase of Bacillus stearothermophilus alpha-glucosidase activity assessed as fold increase in reaction initial velocity using p-nitrophenyl-alpha-D-galactopyranoside as substrate at 50 mM after 3 mins by spectrophotometer relative to control. The gist of the method: as §3
Assay [11] relates to Geobacillus stearothermophilus. Kind of assay: Increase of Bacillus stearothermophilus alpha-glucosidase activity assessed as fold increase in reaction initial velocity using p-nitrophenyl-beta-D-glucopyranoside as substrate at 50 mM after 3 mins by spectrophotometer relative to control. The method in brief: as §3
The test system of assay [12] is Geobacillus stearothermophilus. Kind of assay: Increase of Bacillus stearothermophilus alpha-glucosidase activity assessed as fold increase in reaction initial velocity using p-Nitrophenyl-alpha-D-glucopyranoside as substrate at 50 mM after 3 mins by spectrophotometer relative to control. The method in brief:
as §3

Assay [13] has as its system Geobacillus stearothermophilus. Kind of assay: Thermostabilization of Bacillus stearothermophilus alpha-glucosidase at 50 mM. The method in brief: (§4)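 Optimum conditions were scanned with 0 or 50 mM solute, 2.5 × 10^-5 mg/mL B. stearothermophilus α-glucosidase and 2.0 mM substrate in 0.10 M phosphate. pH was varied from 6.4 to 7.9, NaCl from 0 to 2.5 M, and temperature was also varied. Activity was read as p-nitrophenol release at 405 nm.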

Assay [14] relates to Geobacillus stearothermophilus. Kind of assay: Enhancement of NaCl salt tolerance at Bacillus stearothermophilus alpha-glucosidase at 50 mM. The method in brief: as §4
The test system of assay [15] is Geobacillus stearothermophilus. Kind of assay: Effect on optimum pH of Bacillus stearothermophilus alpha-glucosidase at 50 mM. The gist of the method: as §4
Assay [16] deals with Geobacillus stearothermophilus. Kind of assay: Activity of Bacillus stearothermophilus alpha-glucosidase activity assessed as production of p-nitrophenol using p-nitrophenyl-alpha-D-glucopyranoside as substrate at 30 to 50 mM after 3 mins by spectrophotometer. The method in brief:
as §1

Assay [17] deals with Geobacillus stearothermophilus. Kind of assay: Activity of Bacillus stearothermophilus alpha-glucosidase activity assessed as production of p-nitrophenol using p-nitrophenyl-alpha-D-glucopyranoside as substrate at > 50 mM after 3 mins by spectrophotometer. The gist of the method:
as §1

Assay [18] deals with Intestinal-type alkaline phosphatase (Bos taurus) (UniProt P19111). Kind of assay: Increase of calf intestine alkaline phosphatase activity assessed as production of p-nitrophenol using p-nitrophenylphosphate as substrate at 50 mM after 3 mins by spectrophotometer. The method in brief: (§5)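 Almond β-glucosidase or calf-intestine alkaline phosphatase, each at 2.5 × 10^-5 mg/mL, was incubated with 2.0 mM substrate and 0 or 50 mM solute in 0.10 M phosphate pH 7.0 at 37 °C. p-Nitrophenol production was followed over incubation time by absorbance at 405 nm.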

The subject of assay [19] is Saccharomyces cerevisiae. Kind of assay: Increase of commercial yeast alpha-glucosidase activity assessed as production of p-nitrophenol using p-nitrophenyl-alpha-D-glucopyranoside as substrate at 50 mM after 3 mins by spectrophotometer. The method in brief:
as §2

A further assay has as its system Prunus dulcis. Kind of assay: Increase of almond beta-glucosidase activity assessed as production of p-nitrophenol using p-nitrophenyl-beta-D-glucopyranoside as substrate at 50 mM after 3 mins by spectrophotometer. The gist of the method:
as §5

Assay [20] has as its system Saccharomyces cerevisiae. Kind of assay: Increase of Saccharomyces cerevisiae alpha-glucosidase activity assessed as production of p-nitrophenol using p-nitrophenyl-alpha-D-glucopyranoside as substrate at 50 mM after 3 mins by spectrophotometer. The method in brief: as §2
The subject of assay [21] is Geobacillus stearothermophilus. Kind of assay: Increase of Bacillus stearothermophilus alpha-glucosidase activity assessed as production of p-nitrophenol using p-nitrophenyl-alpha-D-glucopyranoside as substrate at 50 mM after 3 mins by spectrophotometer. The method in brief: as §1
The subject of assay [22] is Geobacillus stearothermophilus. Kind of assay: Increase of Bacillus stearothermophilus alpha-glucosidase activity assessed as fold increase in reaction initial velocity using p-nitrophenyl-alpha-D-mannopyranoside as substrate at 750 mM after 3 mins by spectrophotometer relative to control. The method in brief:
as §3

The subject of assay [23] is Geobacillus stearothermophilus. Kind of assay: Activity of Bacillus stearothermophilus alpha-glucosidase assessed as increase in urea concentration for enzyme deformation using p-nitrophenyl-alpha-D-glucopyranoside as substrate at 50 mM after 3 mins by spectrophotometer.
The subject of assay [24] is Geobacillus stearothermophilus. Kind of assay: Increase of Bacillus stearothermophilus alpha-glucosidase activity at 30 mM after 3 mins by spectrophotometer relative to control. The method in brief: as §1
The subject of assay [25] is Geobacillus stearothermophilus. Kind of assay: Activity of Bacillus stearothermophilus alpha-glucosidase activity assessed as production of p-nitrophenol using p-nitrophenyl-alpha-D-glucopyranoside as substrate at 1000 mM after 3 mins by spectrophotometer. The method in brief: as §1

Intestinal-type alkaline phosphatase (Bos taurus), sequence (P19111 20-506 limits assumed): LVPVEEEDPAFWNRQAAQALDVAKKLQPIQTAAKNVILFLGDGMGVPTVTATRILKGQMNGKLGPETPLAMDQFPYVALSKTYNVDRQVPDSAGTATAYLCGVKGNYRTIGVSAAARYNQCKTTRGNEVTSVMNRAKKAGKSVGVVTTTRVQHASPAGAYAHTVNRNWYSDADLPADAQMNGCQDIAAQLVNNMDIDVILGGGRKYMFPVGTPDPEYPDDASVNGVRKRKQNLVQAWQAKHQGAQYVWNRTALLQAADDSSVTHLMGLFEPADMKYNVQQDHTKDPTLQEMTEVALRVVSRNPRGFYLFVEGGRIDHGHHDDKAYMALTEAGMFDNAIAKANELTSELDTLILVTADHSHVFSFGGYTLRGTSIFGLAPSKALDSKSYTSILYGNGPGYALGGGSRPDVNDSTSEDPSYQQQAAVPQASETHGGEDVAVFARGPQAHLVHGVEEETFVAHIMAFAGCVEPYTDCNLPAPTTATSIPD

On to `OC[C@@H](O)[C@@H](O)[C@H](O)[C@@H](O)CO`, for which the result (in assay [1]; with Saccharomyces cerevisiae [2]; in the assay on Saccharomyces cerevisiae [3]) was inactive.
Take `CC[N+](CC)(CC)CC(=O)[O-]`: the result in [4] and in assay [1] was Active. Further, the result in the assay on Saccharomyces cerevisiae [2] and with Saccharomyces cerevisiae [3] was inactive.
With `C[N+]1(CC(=O)[O-])CCOCC1`, the outcome in assay [1] was Active. The outcome in the assay with Saccharomyces cerevisiae [2] and in the assay on Saccharomyces cerevisiae [3] was inactive.
As to `C[N+](C)(C)CCCC(=O)[O-]`, the result (in [1]; in the assay on Saccharomyces cerevisiae [2]; in the assay with Saccharomyces cerevisiae [3]) was inactive.
Consider `O[C@H]1[C@H](O)[C@@H](O)[C@H](O)[C@@H](O)[C@H]1O`, for which the result (in [1]; in the assay with Saccharomyces cerevisiae [2]; in the assay with Saccharomyces cerevisiae [3]) was inactive.
As for `CCC[N+](CCC)(CCC)CC(=O)[O-]`, the result (in [5]; in assay [1]; in the assay with Saccharomyces cerevisiae [2]; in the assay on Saccharomyces cerevisiae [3]) was Active.
As to `C[N+](C)(C)CCCCCC(=O)[O-]`, the result (in [1]; in the assay with Saccharomyces cerevisiae [2]; with Saccharomyces cerevisiae [3]) was inactive.
For the molecule `CCCC[N+](CCCC)(CCCC)CC(=O)[O-]`, the fold change (FC) in assay [6] was found to be 0.8; in assay [7], 0.5; in assay [8], 0.8; in assay [9] it was 0.9; in assay [10] it was 0.8; in assay [11] it was 0.8. For the same molecule, the fold change (FC) in [12] came out at 2.5; in [22], 0.6; in [24], 2.1. Besides, the outcome (in assay [13]; in assay [14]; in [16]; in assay [17]; in [18]; in the assay with Saccharomyces cerevisiae [19]) was Active. Also, the outcome (with Prunus dulcis; in the assay with Saccharomyces cerevisiae [20]; in assay [21]; in [23]; in assay [1]; in the assay on Saccharomyces cerevisiae [2]) was Active. The outcome with Saccharomyces cerevisiae [3] was Active. Further, the result in assay [15] was inactive.
As for `C[N+](C)(C)CC(=O)O`, the outcome in assay [13] and in assay [14] was Active. Besides, the outcome (in [15]; in assay [25]; in [1]; in the assay on Saccharomyces cerevisiae [2]; with Saccharomyces cerevisiae [3]) was inactive.
`C[N+](C)(CC[N+](C)(C)CC(=O)[O-])CC(=O)[O-]`: the result (in assay [1]; with Saccharomyces cerevisiae [2]; in the assay with Saccharomyces cerevisiae [3]) was inactive.
Consider `OCC(O)CO`, for which the result (in assay [1]; in the assay on Saccharomyces cerevisiae [2]; in the assay with Saccharomyces cerevisiae [3]) was inactive.
For `C[N+]1(CC(=O)[O-])CCCCC1`, the result in assay [1] was Active. For the same molecule, the result in the assay on Saccharomyces cerevisiae [2] and in the assay with Saccharomyces cerevisiae [3] was inactive.
